Measurements reported in ChEMBL document CHEMBL1157337, “Interference by naturally occurring fatty acids in a noncellular enzyme-based aromatase bioassay” (J Nat Prod, 2006).

Experiments:
[1] = biological target: T1, Aromatase (Homo sapiens, UniProt P11511); experiment: Inhibition of aromatase in human SKBR3 cells at 100 uM relative to control; type: cell-based; set-up: scale not given: the % may be the effect or the level left; conditions: SK-BR-3, human; read-out: Activity
T1 sequence (P11511 whole entry): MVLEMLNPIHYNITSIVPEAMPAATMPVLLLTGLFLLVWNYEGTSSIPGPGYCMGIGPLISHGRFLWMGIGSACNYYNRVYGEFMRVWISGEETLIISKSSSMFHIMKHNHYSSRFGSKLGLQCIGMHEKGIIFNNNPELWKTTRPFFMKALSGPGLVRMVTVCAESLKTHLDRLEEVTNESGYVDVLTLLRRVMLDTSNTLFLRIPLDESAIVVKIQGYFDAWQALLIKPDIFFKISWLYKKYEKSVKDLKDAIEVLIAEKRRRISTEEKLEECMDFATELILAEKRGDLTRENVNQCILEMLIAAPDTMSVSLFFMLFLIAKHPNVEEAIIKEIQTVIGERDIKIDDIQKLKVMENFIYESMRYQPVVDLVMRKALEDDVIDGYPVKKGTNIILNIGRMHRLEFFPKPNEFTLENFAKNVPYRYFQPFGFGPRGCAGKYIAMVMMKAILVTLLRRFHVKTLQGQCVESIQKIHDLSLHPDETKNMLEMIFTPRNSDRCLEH
How it was run: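 Test agents at 100 µM on aromatase-overexpressing SK-BR-3 cells in T-25 flasks, serum-free DMEM/F12 with albumin/transferrin/insulin, triplicate, 24 h exposure (0.1% DMSO negative control, 10 nM letrozole positive control). Medium replaced with 50 nM androstenedione plus 2 µCi [1β-3H]androstenedione, 6 h; released 3H2O scintillation-counted, corrected for blanks and DNA-based cell count; percent control activity.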

[2] = biological target: T1, Aromatase; experiment: Inhibition of aromatase in human placental microsomes by radiometric method; set-up: species or system Placenta
How it was run: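 Placental microsomal aromatase (50 µg), 100 nM [1β-3H]androstenedione, pH 7.0 phosphate buffer, 5% propylene glycol, NADPH-regenerating system, 37 °C for 15 min; 3H2O in the aqueous phase counted after CHCl3 extraction, boiled-enzyme background. Eight inhibitor concentrations spanning 1–100 µM; IC50 by nonlinear regression.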

[3] = biological target: T1, Aromatase; experiment: Inhibition of aromatase in human placental microsomes at 20 ug/ml by radiometric method relative to control; set-up: species or system Placenta; scale not given: the % may be the effect or the level left; conditions: read-out: Activity
How it was run: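 Human term placental microsomes (50 µg) with sample at 20 µg/mL, 100 nM [1β-3H]androstenedione, 0.1 M K phosphate pH 7.0, 5% propylene glycol, NADPH-regenerating system; 37 °C, 15 min, CHCl3 quench and extraction; aqueous 3H2O counted; triplicate.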

[4] = biological target: T1, Aromatase; experiment: Inhibition of aromatase in human SKBR3 cells at 10 nM relative to control; type: cell-based; set-up: scale not given: the % may be the effect or the level left; conditions: SK-BR-3, human; read-out: Activity
How it was run: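 SK-BR-3 human breast cancer cells (aromatase-overexpressing), grown subconfluent in T-25 flasks, medium switched to serum-free DMEM/F12 with albumin, transferrin, insulin; treated in triplicate 24 h (0.1% DMSO negative control). Then 50 nM androstenedione plus 2 µCi [1β-3H]androstenedione for 6 h; 3H2O counted after TCA, CHCl3 and charcoal cleanup; normalized to DNA-determined cell number, expressed as percent control activity.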

activity at 100 µM [1] | IC50 [2] | activity at 20 µg/mL [3] | activity at 0.01 µM [4] | SMILES
92.8% | 44.2 µM | 49.5% |  | CC/C=C\C/C=C\C/C=C\CCCCCCCC(=O)O [LINOLENIC ACID]
 |  | 66.7% |  | CCCCCCCCCCCCCC(=O)O [MYRISTIC ACID]
138% | 53.2 µM | 30.2% |  | CC/C=C\C/C=C\C/C=C\C/C=C\C/C=C\CCCC(=O)O [ICOSAPENT]
 |  | 76.2% |  | CCCCCCCCCCCCCCC(=O)O [PENTADECANOIC ACID]
94.4% | 16.8 µM | 15.7% |  | CC/C=C\C/C=C\C/C=C\C/C=C\C/C=C\CCCCCC(=O)O [DOCOSAPENTAENOIC ACID]
99.3% | 32.7 µM | 19.5% |  | CCCCCCCC/C=C\CCCCCCCC(=O)O [OLEIC ACID]
 |  | 83.2% |  | CCCCCCCCCCCCCCCC(=O)O [PALMITIC ACID]

Further lines, the compound ahead of its results:

SMILES | activity at 100 µM [1] | IC50 [2] | activity at 20 µg/mL [3] | activity at 0.01 µM [4]
CCCCC/C=C\C/C=C\CCCCCCCC(=O)O [LINOLEIC ACID] | 148% | 48 µM | 22.5% | 
CC/C=C\C/C=C\C/C=C\C/C=C\C/C=C\C/C=C\CCC(=O)O [DOCONEXENT] | 98.2% | 33.2 µM | 12.4% | 
CCCCC/C=C\C/C=C\C/C=C\C/C=C\CCCC(=O)O [ARACHIDONIC ACID] | 147% | 28.2 µM | 11.5% | 
N#Cc1ccc(C(c2ccc(C#N)cc2)n2cncn2)cc1 [LETROZOLE] |  |  |  | 3.9%
CCCCCCCCCCCCCCCCCC(=O)O [STEARIC ACID] |  |  | 89.4% | 
